Experimental data from different studies.
P2RY14: P2Y purinoceptor 14 (P2RY14, Homo sapiens, UniProt Q15391)
Nuclear receptor subfamily 4 group A member 2: Nuclear receptor subfamily 4 group A member 2 (Homo sapiens, UniProt P43354)

| Compound | target | test | system | setting | measurement | result |
| --- | --- | --- | --- | --- | --- | --- |
| COc1ccc2oc(-c3ccc4nc(N)oc4c3)c/c(=N\c3ccccc3NC(=O)CCN)c2c1 | Tyrosine-protein kinase JAK3 (JAK3, Homo sapiens, UniProt P52333) | binding | – | 1 µM | remaining binding | 93% |
| CC(C)OC(=O)[C@H](Cc1c[nH]c2ccccc12)NC(=O)COc1ccccc1 | P2RY14 | cAMP, antagonist | HEK293 | 0.1 µM | inhibition | 79.3% |
| CCCCC(=O)Nc1ccc(-c2ccc3ncn(CCC)c(=O)c3c2)cn1 | Tyrosine-protein kinase JAK3, JH1 (JAK3, Homo sapiens, UniProt P52333) | binding, competition with immobilised ligand | – | 0.5 µM | remaining binding | 100% |
| Cc1onc(-c2ccccc2)c1-c1ccc(S(N)(=O)=O)cc1 | Nuclear receptor subfamily 4 group A member 2 | thermal stability, DSF | – | 100 µM | ΔTm | -1 °C |
| CC(C)OC(=O)[C@H](Cc1c[nH]c2ccccc12)NC(=O)c1ccc2c(c1)OCO2 | P2RY14 | cAMP, antagonist | HEK293 | 0.1 µM | inhibition | 10.7% |
| C#Cc1cc(-c2cc(Nc3nc(N[C@@H](C)c4ccc(F)cn4)ncc3Cl)n[nH]2)ccc1C=O | Ribosomal protein S6 kinase alpha-4 (RPS6KA4, Homo sapiens, UniProt O75676) | enzyme activity, inhibitor | – | 0.2 µM | inhibition | 8.79% |
| O=C(N[C@@H](Cc1c[nH]c2ccccc12)C(=O)O)c1cscn1 | P2RY14 | cAMP, antagonist | HEK293 | 0.1 µM | inhibition | 60.5% |
| CCN(CC)Cc1cc(Nc2ccnc3cc(Cl)ccc23)ccc1O | Nuclear receptor subfamily 4 group A member 2 | thermal stability, DSF | – | 100 µM | ΔTm | -0.09 °C |
| O=C(N[C@@H](Cc1c[nH]c2ccccc12)C(=O)O)C1c2ccccc2Oc2ccccc21 | P2RY14 | cAMP, antagonist | HEK293 | 0.1 µM | inhibition | 18.9% |
| Cc1cc(O)c(-c2ccc([C@@H](C)CN(C)C)cc2)c2c1[nH]c(=O)c1sccc12 | Eukaryotic elongation factor 2 kinase (EEF2K, Homo sapiens, UniProt O00418) | enzyme activity, inhibitor | – | 0.1 µM | inhibition | 9.25% |
| C1=C/COCc2cc(ccc2OCCN2CCCC2)Nc2nccc(n2)-c2cccc(c2)COC/1 | Mitogen-activated protein kinase kinase kinase 1 (MAP3K1, Homo sapiens, UniProt Q13233) | binding | – | 0.1 µM | remaining binding | 100% |
| NC/C(=C\F)COc1cccc(Cn2c(=S)[nH]c(=O)c3[nH]cnc32)c1 | Eosinophil peroxidase (Homo sapiens, UniProt P11678) | enzyme activity, inhibitor | – | 15 µM | remaining activity | 41.3% |
